# According to ChEMBL document CHEMBL4138242, “Synthesis and antibacterial evaluation of novel cationic chalcone derivatives possessing broad spectrum antibacterial activity” (Eur J Med Chem, 2018):
# The source made the active and inactive calls. The rule behind the calls is not given here.
# Legend:
# Staphylococcus aureus [1] = assay: Bactericidal activity against Staphylococcus aureus ATCC 29213 at 6 times MIC after 6 hrs by time-kill assay; format: functional, organism-based
# Procedure, shortened: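 An overnight culture was diluted 1:10,000 in MHB and grown at 37 °C and 225 rpm for 2 h or 5 h. It was then challenged in tubes at 6× and 8× MIC, with vancomycin (6 µg/mL) as comparator. At intervals, aliquots were pelleted, resuspended in PBS, and tenfold dilutions plated on MHA overnight at 37 °C to give CFU/mL. Biological replicates were run.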
# Escherichia coli [2] = assay: Antibacterial activity against drug-resistant NDM1 producing Escherichia coli clinical isolate Ecl-14-59 after 16 to 20 hrs by broth microdilution method; format: functional
# Procedure, shortened: (§1)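 CLSI broth microdilution in Mueller-Hinton broth. A 4-6 h culture was diluted to about 10⁶ CFU/mL and mixed 1:1 with compound dilutions prepared at 256 to 0.5 µg/mL from aqueous stocks. Plates were incubated at 37 °C for 16-20 h and read visually for MIC. Each concentration was run in duplicate, and the experiment was repeated at least twice. Vancomycin and meropenem were comparators.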
# Klebsiella pneumoniae [3] = assay: Antibacterial activity against drug-resistant carbapenemase producing Klebsiella pneumoniae clinical isolate KP-13-55 after 16 to 20 hrs by broth microdilution method; format: functional; procedure, shortened: as §1
# Klebsiella pneumoniae [4] = assay: Antibacterial activity against drug-resistant carbapenemase producing Klebsiella pneumoniae clinical isolate KP-14-45 after 16 to 20 hrs by broth microdilution method; format: functional; procedure, shortened: as §1
# Klebsiella pneumoniae [5] = assay: Antibacterial activity against drug-resistant carbapenemase producing Klebsiella pneumoniae clinical isolate KP-14-3 after 16 to 20 hrs by broth microdilution method; format: functional; procedure, shortened: as §1
# Escherichia coli [6] = assay: Antibacterial activity against drug-resistant NDM1 producing Escherichia coli clinical isolate SM-15-84 after 16 to 20 hrs by broth microdilution method; format: functional; procedure, shortened: as §1
# Klebsiella pneumoniae [7] = assay: Antibacterial activity against drug-resistant carbapenemase producing Klebsiella pneumoniae clinical isolate KP-13-54 after 16 to 20 hrs by broth microdilution method; format: functional; procedure, shortened: as §1
# Escherichia coli [8] = assay: Antibacterial activity against drug-resistant NDM1 producing Escherichia coli clinical isolate Ecl-14-58 after 16 to 20 hrs by broth microdilution method; format: functional; procedure, shortened: as §1
# Staphylococcus aureus [9] = assay: Antibacterial activity against methicillin-resistant Staphylococcus aureus clinical isolate 1104060 after 16 to 20 hrs by broth microdilution method; format: functional; procedure, shortened: as §1
# Escherichia coli [10] = assay: Antibacterial activity against drug-resistant NDM1 producing Escherichia coli clinical isolate EC-13-49 after 16 to 20 hrs by broth microdilution method; format: functional; procedure, shortened: as §1
# Escherichia coli [11] = assay: Antibacterial activity against drug-resistant NDM1 producing Escherichia coli clinical isolate Ecl-14-56 after 16 to 20 hrs by broth microdilution method; format: functional; procedure, shortened: as §1
# Staphylococcus aureus [12] = assay: Antibacterial activity against methicillin-resistant Staphylococcus aureus clinical isolate 1105183 cono7 after 16 to 20 hrs by broth microdilution method; format: functional; procedure, shortened: as §1
# [13] = Hemolytic activity in sheep RBC after 1 hr; format: ADME, cell-based, Ovis aries, Erythrocyte; settings: sheep red blood cells (erythrocytes)
# Procedure, shortened: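 Sheep red blood cells (150 µL suspension) mixed with 50 µL of compound dilutions (5120-10 µg/mL), 1 h at 37 °C, then centrifuged. Supernatant read at 540 nm. Percent hemolysis calculated relative to RBC-only control (0%) and 0.1% Triton X-100 (100%).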
# Escherichia coli [14] = assay: Antibacterial activity against drug-resistant NDM1 producing Escherichia coli clinical isolate KP-13-58 after 16 to 20 hrs by broth microdilution method; format: functional; procedure, shortened: as §1
# Escherichia coli [15] = assay: Antibacterial activity against drug-resistant NDM1 producing Escherichia coli clinical isolate CF-13-61 after 16 to 20 hrs by broth microdilution method; format: functional; procedure, shortened: as §1
# Staphylococcus aureus [16] = assay: Antibacterial activity against methicillin-resistant Staphylococcus aureus clinical isolate 0906202 after 16 to 20 hrs by broth microdilution method; format: functional; procedure, shortened: as §1
# Escherichia coli [17] = assay: Antibacterial activity against drug-resistant NDM1 producing Escherichia coli clinical isolate 1460 after 16 to 20 hrs by broth microdilution method; format: functional; procedure, shortened: as §1
# Escherichia coli [18] = assay: Antibacterial activity against drug-resistant NDM1 producing Escherichia coli clinical isolate Ecl-13-62 after 16 to 20 hrs by broth microdilution method; format: functional; procedure, shortened: as §1
# Escherichia coli [19] = assay: Induction of cytoplasmic membrane depolarization in Escherichia coli ATCC 25922 at 10 to 20 ug/ml measured every 2 mins for 12 mins by DiSC35 dye-based fluorescence assay; format: functional, organism-based
# Procedure, shortened: (§2)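 Mid-log cells (~10⁸ CFU/mL) were suspended in PBS (S. aureus) or HEPES/glucose/KCl with EDTA (E. coli). They were preloaded with DiSC3(5) for 30 min (S. aureus) or 40 min (E. coli), and baseline fluorescence was read for 8 min. Compound was added to 20 µg/mL final, and fluorescence (ex 622/em 670 nm) was read every 2 min for 12 min. Water served as control.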
# Klebsiella pneumoniae [20] = assay: Antibacterial activity against drug-resistant carbapenemase producing Klebsiella pneumoniae clinical isolate KP-14-1 after 16 to 20 hrs by broth microdilution method; format: functional; procedure, shortened: as §1
# Klebsiella pneumoniae [21] = assay: Antibacterial activity against drug-resistant carbapenemase producing Klebsiella pneumoniae clinical isolate KP-14-8 after 16 to 20 hrs by broth microdilution method; format: functional; procedure, shortened: as §1
# Escherichia coli [22] = assay: Antibacterial activity against drug-resistant NDM1 producing Escherichia coli clinical isolate EC-14-54 after 16 to 20 hrs by broth microdilution method; format: functional; procedure, shortened: as §1
# Staphylococcus aureus [23] = assay: Induction of cytoplasmic membrane depolarization in Staphylococcus aureus ATCC 29213 at 10 to 20 ug/ml measured every 2 mins for 12 mins by DiSC35 dye-based fluorescence assay; format: functional, organism-based; procedure, shortened: as §2
# Staphylococcus aureus [24] = assay: Antibacterial activity against methicillin-resistant Staphylococcus aureus clinical isolate 1208143 after 16 to 20 hrs by broth microdilution method; format: functional; procedure, shortened: as §1
# Staphylococcus aureus [25] = assay: Antibacterial activity against methicillin-resistant Staphylococcus aureus clinical isolate 20131012632sau after 16 to 20 hrs by broth microdilution method; format: functional; procedure, shortened: as §1
# Staphylococcus aureus [26] = assay: Antibacterial activity against methicillin-resistant Staphylococcus aureus clinical isolate 0831010 after 16 to 20 hrs by broth microdilution method; format: functional; procedure, shortened: as §1
# Klebsiella pneumoniae [27] = assay: Antibacterial activity against drug-resistant carbapenemase producing Klebsiella pneumoniae clinical isolate EC-13-23 after 16 to 20 hrs by broth microdilution method; format: functional; procedure, shortened: as §1
# Staphylococcus aureus [28] = assay: Antibacterial activity against methicillin-resistant Staphylococcus aureus clinical isolate 1-may after 16 to 20 hrs by broth microdilution method; format: functional; procedure, shortened: as §1
# Klebsiella pneumoniae [29] = assay: Antibacterial activity against drug-resistant carbapenemase producing Klebsiella pneumoniae clinical isolate KP-13-45 after 16 to 20 hrs by broth microdilution method; format: functional; procedure, shortened: as §1
# Staphylococcus aureus [30] = assay: Antibacterial activity against Staphylococcus aureus ATCC 29213 after 16 to 20 hrs by broth microdilution method; format: functional
# Procedure, shortened: (§3)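 Broth microdilution per CLSI. Bacteria grown 4-6 h (about 10⁸ CFU/mL), then diluted to about 10⁶ CFU/mL. Medium: Mueller-Hinton broth, except Luria-Bertani broth for E. coli. Compounds in sterile water, twofold series 256-0.5 µg/mL, mixed 1:1 with inoculum, 37 °C for 16-20 h. MIC is the lowest concentration without visible growth. Duplicate wells; experiment repeated at least twice.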
# Klebsiella pneumoniae [31] = assay: Antibacterial activity against drug-resistant carbapenemase producing Klebsiella pneumoniae clinical isolate KP-14-4 after 16 to 20 hrs by broth microdilution method; format: functional; procedure, shortened: as §1
# Klebsiella pneumoniae [32] = assay: Antibacterial activity against drug-resistant carbapenemase producing Klebsiella pneumoniae clinical isolate KP-14-2 after 16 to 20 hrs by broth microdilution method; format: functional; procedure, shortened: as §1
# Staphylococcus aureus [33] = assay: Induction of inner membrane permeabilization in Staphylococcus aureus ATCC 29213 at 10 to 20 ug/ml measured every 2 mins for 12 mins by propidium iodide staining-based fluorescence assay; format: functional, organism-based
# Procedure, shortened: (§4)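 Mid-log cells (~10⁸ CFU/mL) were suspended in PBS (S. aureus) or HEPES/glucose/KCl (E. coli). They were preincubated with propidium iodide for 30 min (S. aureus) or 40 min (E. coli), and baseline fluorescence was read for 8 min. Compound was added to 20 µg/mL final, and fluorescence (ex 535/em 617 nm) was read every 2 min for 12 min.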
# Escherichia coli [34] = assay: Antibacterial activity against Escherichia coli ATCC 25922 after 16 to 20 hrs by broth microdilution method; format: functional; procedure, shortened: as §3
# Escherichia coli [35] = assay: Antibacterial activity against drug-resistant NDM1 producing Escherichia coli clinical isolate EA-14-61 after 16 to 20 hrs by broth microdilution method; format: functional; procedure, shortened: as §1
# Escherichia coli [36] = assay: Induction of inner membrane permeabilization in Escherichia coli ATCC 25922 at 10 to 20 ug/ml measured every 2 mins for 12 mins by propidium iodide staining-based fluorescence assay; format: functional, organism-based; procedure, shortened: as §4
# Staphylococcus aureus [37] = assay: Antibacterial activity against methicillin-resistant Staphylococcus aureus clinical isolate 1207007 after 16 to 20 hrs by broth microdilution method; format: functional; procedure, shortened: as §1
# Salmonella enterica = assay: Antibacterial activity against Salmonella enterica ATCC 13076 after 16 to 20 hrs by broth microdilution method; format: functional; procedure, shortened: as §3
# Enterococcus faecalis = assay: Antibacterial activity against Enterococcus faecalis ATCC 29212 after 16 to 20 hrs by broth microdilution method; format: functional; procedure, shortened: as §3
# Klebsiella pneumoniae [38] = assay: Antibacterial activity against drug-resistant carbapenemase producing Klebsiella pneumoniae clinical isolate KP-14-5 after 16 to 20 hrs by broth microdilution method; format: functional; procedure, shortened: as §1
# Klebsiella pneumoniae [39] = assay: Antibacterial activity against drug-resistant carbapenemase producing Klebsiella pneumoniae clinical isolate KP-14-18 after 16 to 20 hrs by broth microdilution method; format: functional; procedure, shortened: as §1
# Escherichia coli [40] = assay: Antibacterial activity against drug-resistant NDM1 producing Escherichia coli clinical isolate CF-15-61 after 16 to 20 hrs by broth microdilution method; format: functional; procedure, shortened: as §1
# Staphylococcus aureus [41] = assay: Antibacterial activity against methicillin-resistant Staphylococcus aureus clinical isolate 20130911034sau after 16 to 20 hrs by broth microdilution method; format: functional; procedure, shortened: as §1
compound,measurement,setting,value
CN[C@H](CC(C)C)C(=O)N[C@H]1C(=O)N[C@@H](CC(N)=O)C(=O)N[C@H]2C(=O)N[C@H]3C(=O)N[C@H](C(=O)N[C@H](C(=O)O)c4cc(O)cc(O)c4-c4cc3ccc4O)[C@H](O)c3ccc(c(Cl)c3)Oc3cc2cc(c3O[C@@H]2O[C@H](CO)[C@@H](O)[C@H](O)[C@H]2O[C@H]2C[C@](C)(N)[C@H](O)[C@H](C)O2)Oc2ccc(cc2Cl)[C@H]1O,Activity,Staphylococcus aureus [1],inactive
CCCCCCCC[N+](C)(C)CC(=O)Nc1ccc(C(=O)/C=C/c2ccc3ccccc3c2)cc1.[Cl-],MIC,Escherichia coli [2],16 µg/mL
same,MIC,Klebsiella pneumoniae [3],> 128 µg/mL
same,MIC,Klebsiella pneumoniae [4],> 128 µg/mL
same,MIC,Klebsiella pneumoniae [5],16 µg/mL
same,MIC,Escherichia coli [6],128 µg/mL
same,MIC,Klebsiella pneumoniae [7],16 µg/mL
same,MIC,Escherichia coli [8],16 µg/mL
same,MIC,Staphylococcus aureus [9],16 µg/mL
same,MIC,Escherichia coli [10],16 µg/mL
same,MIC,Escherichia coli [11],8 µg/mL
same,MIC,Staphylococcus aureus [12],1 µg/mL
same,HC50 at 1 h,[13],374 µg/mL
same,MIC,Escherichia coli [14],2 µg/mL
same,MIC,Escherichia coli [15],1 µg/mL
same,MIC,Staphylococcus aureus [16],32 µg/mL
same,MIC,Escherichia coli [17],16 µg/mL
same,MIC,Escherichia coli [18],8 µg/mL
same,Activity,Escherichia coli [19],Active
same,MIC,Klebsiella pneumoniae [20],> 128 µg/mL
same,MIC,Klebsiella pneumoniae [21],16 µg/mL
same,MIC,Escherichia coli [22],1 µg/mL
same,Activity,Staphylococcus aureus [23],Active
same,MIC,Staphylococcus aureus [24],2 µg/mL
same,MIC,Staphylococcus aureus [25],8 µg/mL
same,MIC,Staphylococcus aureus [26],1 µg/mL
same,MIC,Klebsiella pneumoniae [27],8 µg/mL
same,MIC,Staphylococcus aureus [28],2 µg/mL
same,MIC,Klebsiella pneumoniae [29],16 µg/mL
same,MIC,Staphylococcus aureus [30],2 µg/mL
same,MIC,Klebsiella pneumoniae [31],32 µg/mL
same,MIC,Klebsiella pneumoniae [32],> 128 µg/mL
same,Activity,Staphylococcus aureus [33],Active
same,MIC,Escherichia coli [34],8 µg/mL
same,MIC,Escherichia coli [35],8 µg/mL
same,Activity,Escherichia coli [36],Active
same,MIC,Staphylococcus aureus [37],2 µg/mL
same,MIC,Salmonella enterica,8 µg/mL
same,MIC,Enterococcus faecalis,2 µg/mL
same,MIC,Klebsiella pneumoniae [38],16 µg/mL
same,MIC,Klebsiella pneumoniae [39],> 128 µg/mL
same,MIC,Escherichia coli [40],16 µg/mL
same,MIC,Staphylococcus aureus [41],1 µg/mL
